Only some compounds are listed: those with a hit (about 4.9% of all), similar ones and a draw of the others.
WT yeast gro inh = growth inhibition of WT yeast, mitochondrial fusion screen; inhibition, % at 10 µM; hit rate 2.1% among 190,000; mitochondrial fusion phenotypic screen, WT strain; AID 1362; in the data active = inhibition above about 58%; tested in S. cerevisiae
NPY-Y2 antag = antagonists of human neuropeptide Y receptor Y2; NPY-Y2 expressing cells, antagonist mode; inhibition, % at 2.7 µM; AID 793; hit rate 0.99% among 140,000; in the data active = inhibition above about 17%;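 also: 0% = vehicle with agonist challenge and 100% = reference antagonist with challenge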
Target sequence (P49146 whole entry, looked up): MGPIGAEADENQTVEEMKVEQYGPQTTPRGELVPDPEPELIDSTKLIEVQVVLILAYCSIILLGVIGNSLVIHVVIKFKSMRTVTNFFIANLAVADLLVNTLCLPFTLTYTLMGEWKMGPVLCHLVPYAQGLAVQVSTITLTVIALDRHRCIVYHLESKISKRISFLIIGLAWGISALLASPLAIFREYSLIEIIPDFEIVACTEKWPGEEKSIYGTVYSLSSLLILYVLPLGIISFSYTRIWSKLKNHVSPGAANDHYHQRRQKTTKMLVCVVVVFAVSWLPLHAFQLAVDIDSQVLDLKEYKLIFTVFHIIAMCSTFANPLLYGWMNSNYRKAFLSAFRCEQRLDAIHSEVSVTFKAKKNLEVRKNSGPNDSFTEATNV
NPY2 pot ag = human NPY-Y2 potentiation or agonism, primary screen; cells expressing NPY-Y2, potentiator/agonist read-out; activation, % at 3.6 µM; hit rate 0.45% among 220,000; AID 1359; in the data active = activation above about 27%;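 also: cells stimulated with NPY near EC25 plus isoproterenol at EC100; 0% = vehicle plus submaximal agonist and 100% = vehicle plus saturating agonist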
RAM inhibit = blocks the yeast RAM network; S. cerevisiae dse1pr::URA3 reporter, 5-FOA growth OD615, 2 d; analog-sensitive cbk1-as2 kinase mutant strain; hit rate 1.8% among 190,000; inhibition, % at 50 µM;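 active = inhibition above a set limit, 3 SD over mean compound inhibition, cut at about 8.4% in these data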;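 also: 0% = DMSO-only wells with no growth and 100% = 10 µM 1-NA-PP1 full growth; inhibition rescues growth on 5-FOA so higher OD means more RAM inhibition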
NPY1 pot ag = human NPY-Y1 potentiation or agonism, primary screen. P25929. NPY-Y1 expressing cells, potentiator/agonist activation. activation, % at 3.6 µM. hit rate 0.37% among 220,000; in the data active = activation above about 33%, passing the limit was not always enough;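 also: cells stimulated with NPY at EC10 then isoproterenol at EC100; 0% = low agonist plus stimulus and 100% = saturating agonist plus stimulus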
NPY Y1 blocker = antagonists of human neuropeptide Y receptor Y1 | P25929 | HEK293-CNG Y1 cells, membrane potential fluorescence; NPY at EC95, then isoproterenol | inhibition, % at 3.6 µM | hit rate 1% among 200,000 | AID 1040;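 active = inhibition above the campaign mean inhibition of all tested compounds plus 3 SD, cut at about 20% in these data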;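 also: 0% = DMSO wells given NPY plus isoproterenol and 100% = isoproterenol alone without NPY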
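Assay system: HEK293 Y1/CNG channel cell line; Doses: single compound dose of 3.6 µM, 0.4% DMSO; Timing: dye 3 h, compound 60 min room temperature, stimulation 45 min; Technique: Membrane-potential fluorescent dye readout; Measure: % inhibition of NPY effect.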
RAM efflux-def = restores 5-FOA growth of efflux-deficient yeast. shares compounds with RAM inhibit. S. cerevisiae efflux-deficient reporter strain, 5-FOA growth OD615, 2 days. max inhibition, %. 1,200 tested, under 10 active. AID 1305; call rule not given here;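 also: plate controls were vehicle for no effect and reference inhibitor for full effect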
* marks the source's active call; other numbers are inactive results; . = no result given.

SMILES	WT yeast gro inh	NPY-Y2 antag	NPY2 pot ag	RAM inhibit	NPY1 pot ag	NPY Y1 blocker	RAM efflux-def
CCCC(c1nnnn1Cc1ccco1)N1CCN(c2cc(Cl)ccc2C)CC1 (configuration not stated)	30.3	27.3*	-1.8	21.4*	4.0	28.7*	1.7
Cc1ccc(NS(=O)(=O)c2ccc(C3CCCCC3)cc2)cc1	80.2*	3.0	-0.8	13.5*	-14.1	6.8	5.1
CN(C[C@@H](CC1CCCCC1)N(C[C@H](Cc1ccccc1)N(CCc1ccccc1)N=O)N=O)N=O	16.6	.	-9.1	14.1*	9.7	2.9	4.3
O=C(Nc1cccc(C(F)(F)F)c1)C1CCCCC1	-7.1	5.3	-10.7	21.8*	16.2	17.7	0.5
COc1cc(-c2cc(C(=O)Nc3ccc(S(=O)(=O)NCc4ccco4)cc3)c3ccccc3n2)cc(OC)c1OC	-22.7	2.3	-1.9	12.9*	-7.2	-3.7	4.5
O=C(O)C(Cc1ccccc1)N1C(=O)/C(=C/c2cccs2)SC1=S (configuration not stated)	-9.2	.	-2.5	15.5*	-18.0	18.8	1.7
COc1ccc(C(=O)Nc2cc(OC)c(Cl)cc2OC)cc1	2.7	.	-4.8	11.4*	-14.2	2.7	2.8
COc1cc(C2C(C#N)=C(N)Oc3n[nH]c(C)c32)ccc1OC(=O)c1ccccc1 (configuration not stated)	-12.1	0.6	-7.0	0.7	-3.0	-6.8	.
COC(C(=O)Nc1ccccc1F)c1ccccc1 (configuration not stated)	-11.7	1.3	1.4	1.3	-8.7	-2.2	.
COC(=O)c1sc2ccccc2c1N	5.1	4.3	2.4	1.4	6.8	3.0	.
COC(=O)c1c(NC(=O)CN2CCCc3ccccc32)sc(C)c1C	-13.4	0.8	1.7	3.3	-33.5	-3.6	.
CCCc1nn(C)c(C(=O)Nc2ccc(C(C)(C)C)cc2)c1Cl	62.6*	9.3	-10.4	13.0*	-5.9	3.8	3.9
Cc1ccc(C)n1-c1ccc(C(=O)NC2CCN(Cc3ccccc3)CC2)cc1	-8.3	8.8	9.1	2.3	35.5	-0.7	.
CCCn1c(=O)c(C(=O)NCc2ccc(OC)c(OC)c2)c(O)c2ccccc21	-5.7	-2.5	-5.5	17.1*	15.8	-0.8	2.0
O=C1c2ccccc2C(=O)N1CCCCN(C(=O)c1ccc(Cl)s1)c1ccc(Cl)cc1	5.2	11.2	-2.6	11.5*	-15.1	-1.5	3.6
O=C(CSc1nc2ccc(Nc3nc(N4CCOCC4)nc(N4CCOCC4)n3)cc2s1)N1CCOCC1	10.1	2.0	-1.4	2.4	-14.8	3.7	.
CN(C)C=Nc1ncc2c3ccccc3n(Cc3ccccc3)c2c1C#N	-4.6	4.4	0.3	4.4	-22.7	1.5	.
CCN(CC)C(C)C(=O)Nc1c2c(cc3c1CCC3)CCC2 (configuration not stated)	2.2	5.3	-11.7	0.7	-13.8	5.2	.
O=C(CSCc1ccccc1)Nc1cccc(C(=O)Nc2ccccc2C(=O)O)c1	-20.5	4.3	1.1	13.4*	-3.8	-4.0	1.9
O=C(OCc1ccc(Br)cc1)c1ccncc1	0.6	.	-1.4	-0.1	-23.6	4.7	.
Cc1ccc(OCCn2cc(/C=C(\C#N)C(=O)NCC3CCCO3)c3ccccc32)cc1C (configuration not stated)	8.5	9.0	-4.3	11.8*	-22.1	-1.2	6.3
CCCC(=O)Nc1sc2c(c1C(=O)OCC)CC(C)(C)OC2	-2.7	.	-3.4	0.0	-2.7	7.2	.
CCCCNS(=O)(=O)C1CCS(=O)(=O)C1 (configuration not stated)	6.8	1.8	19.0	2.2	-4.4	-2.5	.
CN(C)CCCOC(=O)c1sc2ccccc2c1Cl	9.8	.	-9.5	0.6	-29.0	11.4	.
c1ccc(-c2nc(N3CCCC3)nc3ccccc23)cc1	12.0	.	3.1	-0.4	-12.5	2.1	.
SMILES	WT yeast gro inh	NPY-Y2 antag	NPY2 pot ag	RAM inhibit	NPY1 pot ag	NPY Y1 blocker	RAM efflux-def
O=C(/C=C/c1cccc(F)c1)Nc1ccc(S(=O)(=O)Nc2ncccn2)cc1	.	.	11.1	.	16.6	.	.
CC1CCCN(C(=O)C2c3ccccc3C(=O)N3CCc4ccccc4C23)C1 (configuration not stated)	-15.1	14.9	-7.8	-0.3	-2.1	4.3	.
CCCCCOP(=O)(OCCCCC)C1(NS(=O)(=O)c2ccccc2)C=CC(=O)c2ccccc21 (configuration not stated)	14.2	6.5	24.2	12.3*	62.2	-0.7	1.4
CCc1cccc2c(C(=O)CSc3nnc(-c4ccoc4C)n3C)c[nH]c12	-11.2	-1.3	-1.9	5.3	8.6	-1.1	.
O=C(c1ccco1)n1nc(-c2ccco2)nc1SCc1ccccc1	17.7	0.7	-4.5	4.2	4.9	0.2	.
O=C(CSc1nc2cc(Cl)ccc2s1)N1CCCc2ccccc21	-4.1	11.1	-27.9	11.5*	-30.4	12.4	2.1
CCCN1CCN(CCCNC(=O)Cn2ncc3c4ccccc4n(C)c3c2=O)CC1	-5.2	-0.3	-0.6	1.6	-23.2	-0.5	.
CCn1c(=O)c(C(=O)NCc2ccc(OC)c(OC)c2)c(O)c2ccccc21	-10.1	0.0	8.5	4.3	-2.3	-0.6	.
CS(=O)(=O)N1CCN(c2ccc([N+](=O)[O-])c3cccnc23)CC1	.	.	-10.3	.	25.4	.	.
Cn1nnc2c[n+](CC(=O)c3ccc(Cl)cc3)cc(Br)c21	.	.	32.1	.	43.6	.	.
CCOc1ccc(/C=C/C(O)=C2/C(=O)N(C)C3(C)CC2c2ccccc2O3)cc1OC (configuration not stated)	26.3	.	-17.1	11.5*	-4.8	-8.1	2.2
Cc1cc2c(C)ccc(C)c2nc1SCC(=O)c1cccs1	3.8	8.9	-17.0	13.5*	-14.8	9.3	1.5
C=CCn1c(SCc2csc(C)n2)nc2sc3c(c2c1=O)CCCCC3	53.9	5.2	-20.0	16.6*	-30.0	3.8	3.0
S=C1NCN(Cc2ccco2)CN1CCc1ccccc1	.	.	-2.6	.	15.7	.	.
O=C(Nc1ccccc1C(F)(F)F)c1cc(S(=O)(=O)N2CCC3(CC2)OCCO3)ccc1F	-18.9	0.5	3.5	3.1	2.8	15.2	.
C=CCSc1nnc2c(n1)OC(c1c(C)[nH]n(-c3ccccc3)c1=O)Nc1ccccc1-2 (configuration not stated)	0.1	5.5	-9.6	0.3	-8.4	0.0	.

Screening data deposited in PubChem by several laboratories.
